Measured values from ChEMBL document CHEMBL5543129, “Peptide Inhibitor Targeting the Extraterminal Domain in BRD4 Potently Suppresses Breast Cancer Both In Vitro and In Vivo” (J Med Chem, 2024).
The source made the active and inactive calls. The calls are words filed in the database; no cut-off is given here. Square brackets hold non-standard residues; d marks the D form. Peptide text beside a SMILES is read from it. Hyp = O=C(O)[C@@H]1C[C@@H](O)CN1; Ahx = NCCCCCC(=O)O

Assays:
MCF7 [1] = experiment: Inhibition of colony formation in human MCF7 cells at 10 uM incubated for 2 weeks by crystal violet staining based assay; type: functional, cell-based
Procedure, shortened: (§1)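 Cells are seeded at 1 × 10^3/well and treated with peptide (10 μM) for 2 weeks, alone or with JQ1 5 μM, iJMJD6 10 μM, ICI 2.5 μM, or tamoxifen 3 μM (tamoxifen-resistant lines). Colonies are stained with crystal violet, dissolved in 10% acetic acid, and read at 590 nm. Three biological repeats.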

MDA-MB-231 [2] = experiment: Inhibition of colony formation in human MDA-MB-231 cells at 10 uM incubated for 2 weeks by crystal violet staining based assay; type: functional, cell-based; procedure, shortened: as §1
MDA-MB-231 [3] = experiment: Antitumor activity against human MDA-MB-231 cells xenografted in BALB/c nude mouse assessed as reduction in tumor growth at 25 mg/kg, ip administered every 2 days; type: functional, organism-based
Procedure, shortened: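 Female BALB/c nude mice, 4–6 wk, given 5 × 10^6 cells in PBS subcutaneously; MCF7 mice also had E2 (10^-2 M) brushed on the neck every 2 days. Randomised at ~50 mm3. Peptide in 0.9% saline, 25 mg/kg ip every 2 days. Caliper volume (1/2 × L × W²) every 2 days.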

MDA-MB-231 [4] = experiment: Downregulation of […] gene expression in human MDA-MB-231 cells at 10 uM incubated for 6 hrs by RT-qPCR analysis; type: functional, cell-based
Procedure, shortened: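 Cells treated with peptide (10 μM) for 6 h; c-Myc, N-myc and CCND1 mRNA measured by RT-qPCR. Three biological repeats.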

[5] = Downregulation of c-Myc protein expression in human MCF7 cells assessed as fold change in remaining c-Myc level at 10 uM incubated for 24 hrs by immunoblotting analysis (reference value: 1); type: functional
Procedure, shortened: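 Cells (MCF7 or MDA-MB-231 in DMEM, 10% FBS, 37 °C, 5% CO2) are treated with peptide for 24 h. Lysates are taken in Tris/NaCl/EDTA/1% Triton buffer and run on 10% SDS-PAGE. Immunoblots are normalised to β-actin loading control; three repeats.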

Mus musculus = experiment: Downregulation of c-Myc mRNA expression in BALB/c mouse tumor xenografted with human MCF7 cells at 25 mg/kg, ip administered every 2 days by RT-qPCR analysis; type: functional, organism-based
Procedure, shortened: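 Female BALB/c nude mice (4–6 weeks) implanted subcutaneously with 5 × 10^6 cells in PBS. For MCF7 grafts, estrogen (E2, 10–2 M) is brushed on every 2 days. Treatment starts at ~50 mm3 after randomization, with peptide in normal saline ip every 2 days. Tumour mRNA is measured by RT-qPCR.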

MCF7 [6] = experiment: Antitumor activity against human MCF7 cells xenografted in BALB/c nude mouse assessed as reduction in tumor volume at 12.5 mg/kg, ip administered every 2 days in presence of 50 mg/kg JQ1; type: functional, organism-based
Procedure, shortened: (§2)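 Female BALB/c nude mice given 5 × 10^6 cells sc (MCF7 mice with E2 10^-2 M every 2 days), randomised at ~50 mm3. Peptide 12.5 mg/kg ip (saline) every 2 days, plus JQ1 50 mg/kg ip (DMSO/10% HPBCD 1:10) every 2 days or iJMJD6 12.5 mg/kg ip (DMSO/PBS 1:20). Caliper volume every 2 days; tumours weighed at the end.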

MCF7 [7] = experiment: Antitumor activity against human MCF7 cells xenografted in BALB/c nude mouse assessed as reduction in tumor weight at 12.5 mg/kg, ip administered every 2 days in presence of 50 mg/kg JQ1; type: functional, organism-based; procedure, shortened: as §2
MDA-MB-231 [8] = experiment: Antitumor activity against human MDA-MB-231 cells xenografted in BALB/c nude mouse assessed as reduction in tumor weight at 12.5 mg/kg, ip administered every 2 days in presence of 50 mg/kg JQ1; type: functional, organism-based; procedure, shortened: as §2
[9] = Toxicity in BALB/c mouse xenografted with human MCF7 cells assessed as change body weight at 12.5 mg/kg, ip administered every 2 days in presence of 50 mg/kg JQ1; type: organism-based; settings: in vivo, 48 h
[10] = Toxicity in BALB/c mouse xenografted with human MCF7 cells assessed as change in spleen morphology at 12.5 mg/kg, ip administered every 2 days in presence of 50 mg/kg JQ1; type: organism-based; settings: in vivo, 48 h
[11] = Toxicity in BALB/c mouse xenografted with human MCF7 cells assessed as change in liver weight at 12.5 mg/kg, ip administered every 2 days in presence of 50 mg/kg JQ1; type: organism-based; settings: in vivo, 48 h
[12] = Toxicity in BALB/c mouse xenografted with human MCF7 cells assessed as change in lung weight at 12.5 mg/kg, ip administered every 2 days in presence of 50 mg/kg JQ1; type: organism-based; settings: in vivo, 48 h
[13] = Toxicity in BALB/c mouse xenografted with human MCF7 cells assessed as change in kidney weight at 12.5 mg/kg, ip administered every 2 days in presence of 50 mg/kg JQ1; type: organism-based; settings: in vivo, 48 h
MDA-MB-231 [14] = experiment: Inhibition of cell migration in human MDA-MB-231 cells at 10 uM incubated for 24 hrs in presence of JMJD6 inhibitor by inverted microscopic analysis; type: functional, cell-based
Procedure, shortened: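 Cells are seeded at 5 × 10^5/well and scratched at 80–90% confluence. They are kept in serum-free medium with peptide (10 μM); partner agents are JQ1 5 μM, iJMJD6 10 μM, or ICI 2.5 μM. Wound area is imaged by inverted microscope at 0 and 12 or 24 h. Wound closure % = (A0−A1)/A0 × 100. Three biological repeats.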

T47D [15] = experiment: Inhibition of colony formation in human T47D cells at 10 uM incubated for 2 weeks in presence of JMJD6 inhibitor by crystal violet staining based assay; type: functional, cell-based; procedure, shortened: as §1
[16] = Toxicity in BALB/c mouse xenografted with human MCF7 cells assessed as change in liver at 12.5 mg/kg, ip administered every 2 days in presence of 12.5 mg/kg JMJD6 inhibitor; type: organism-based; settings: in vivo, 48 h
Procedure, shortened: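 Female BALB/c nude mice carried MCF7 xenografts (5 × 10^6 cells sc, E2 10–2 M brushed every 2 days) and were randomized at about 50 mm3. Peptide was given at 12.5 mg/kg ip every 2 days, and iJMJD6 (DMSO/PBS 1:20) at 12.5 mg/kg ip every other day, alone or combined. Body and organ weights were recorded.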

MCF7 [17] = experiment: Inhibition of colony formation in human MCF7 cells at 10 uM incubated for 2 weeks in presence of fulvestrant by crystal violet staining based assay; type: functional, cell-based; procedure, shortened: as §1
T47D [18] = experiment: Antiproliferative activity against human T47D cells at 10 uM incubated for 1 week in presence of fulvestrant by CellTiter 96 Aqueous One Solution based assay; type: functional, cell-based; settings: time 1.0 weeks
[19] = Toxicity in BALB/c mouse xenografted with human MCF7 cells assessed as change in organ weight at 2.5 mg/kg, ip administered every 2 days in presence of 12.5 mg/kg fulvestrant; type: organism-based; settings: in vivo, 48 h
MCF7 [20] = experiment: Antiproliferative activity against human MCF7 cells at 10 uM incubated for 1 week in presence of tamoxifen by CellTiter 96 Aqueous One Solution based assay; type: functional, cell-based; settings: time 1.0 weeks
Procedure, shortened: (§3)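 Tamoxifen-resistant MCF7 or T47D cells treated with peptide (10 μM) or tamoxifen (3 μM), alone or combined. Viability read by MTS reagent, 1 h at 37 °C, A490.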

T47D [21] = experiment: Antiproliferative activity against human T47D cells at 10 uM incubated for 1 week in presence of tamoxifen by CellTiter 96 Aqueous One Solution based assay; type: functional, cell-based; settings: time 1.0 weeks; procedure, shortened: as §3

Compound	inhibition (MCF7 [1])	inhibition (MDA-MB-231 [2])	Activity (MDA-MB-231 [3])	Activity (MDA-MB-231 [4])	fold change (FC) [5]	Activity (Mus musculus)	Activity (MCF7 [6])	Activity (MCF7 [7])	Activity (MDA-MB-231 [8])	Activity [9]	Activity [10]	Activity [11]	Activity [12]	Activity [13]	inhibition (MDA-MB-231 [14])	inhibition (T47D [15])	Activity [16]	inhibition (MCF7 [17])	Activity (T47D [18])	Activity [19]	further results
H-YGRKKRRQRRRRNQKFKCGE-OH	Active	Active	Active	Active	0.69	Active	Active	Active	Active	Non-Toxic	Non-Toxic	Non-Toxic	Non-Toxic	Non-Toxic	Active	Active	Non-Toxic	Active	Active	Non-Toxic	Activity (MCF7 [20]): Active; Activity (T47D [21]): Active
CC[C@H](C)[C@H](NC(=O)[C@H](Cc1ccc(O)cc1)NC(=O)[C@@H]1C[C@@H](O)CN1C(=O)[C@H](C)NC(=O)[C@@H](NC(=O)CCCCCNC(=O)[C@H](CCC(=O)O)NC(=O)CNC(=O)[C@H](CS)NC(=O)[C@H](CCCCN)NC(=O)[C@H](Cc1ccccc1)NC(=O)[C@H](CCCCN)NC(=O)[C@H](CCC(N)=O)NC(=O)[C@H](CC(N)=O)NC(=O)[C@H](CCCNC(=N)N)NC(=O)[C@H](CCCNC(=N)N)NC(=O)[C@H](CCCNC(=N)N)NC(=O)[C@H](CCCNC(=N)N)NC(=O)[C@H](CCC(N)=O)NC(=O)[C@H](CCCNC(=N)N)NC(=O)[C@H](CCCNC(=N)N)NC(=O)[C@H](CCCCN)NC(=O)[C@H](CCCCN)NC(=O)[C@H](CCCNC(=N)N)NC(=O)CNC(=O)[C@@H](N)Cc1ccc(O)cc1)[C@@H](C)CC)C(=O)O (H-YGRKKRRQRRRRNQKFKCGE[Ahx]IA[Hyp]YI-OH)	Active	Active	Active	Active	0.72	Active	Active	Active	Active	Non-Toxic	Non-Toxic	Non-Toxic	Non-Toxic	Non-Toxic	Active	Active	Non-Toxic	Active	Active	Non-Toxic	Activity (MCF7 [20]): Active; Activity (T47D [21]): Active
